# Screening results from PubChem BioAssay.
# RanGTP-Imp inh: disruptors of Ran-importin-beta complex formation – biochemical, FRET, CFP-Ran, YFP-importin-beta, homogeneous, primary screen | cell-free CFP-Ran/YFP-importin-beta FRET ratio | inhibition, % (concentration not given with the values) | actives 1.1% (n = 300,000);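 active means more than half of the replicate wells show a fall in the fluorescence ratio signal beyond about 16%, limit read from the data, passing the limit was not always enough; inconclusive means exactly half of the replicate wells pass the set limit; inactive means fewer than half of replicates pass the limit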
# Runt-CBFb FRET: inhibitors of human RUNX1 Runt domain binding to CBFb | Q01196+Q13951 | Cerulean-Runt/Venus-CBFb FRET ratio 530/480, 1 h | inhibition, % at 20 µM | actives 0.46% (n = 220,000);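 active means inhibition over about 50% at 20 µM in the single-dose screen, limit read from the data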
# Target sequence (Q01196 whole entry, looked up, the tested form may be a part): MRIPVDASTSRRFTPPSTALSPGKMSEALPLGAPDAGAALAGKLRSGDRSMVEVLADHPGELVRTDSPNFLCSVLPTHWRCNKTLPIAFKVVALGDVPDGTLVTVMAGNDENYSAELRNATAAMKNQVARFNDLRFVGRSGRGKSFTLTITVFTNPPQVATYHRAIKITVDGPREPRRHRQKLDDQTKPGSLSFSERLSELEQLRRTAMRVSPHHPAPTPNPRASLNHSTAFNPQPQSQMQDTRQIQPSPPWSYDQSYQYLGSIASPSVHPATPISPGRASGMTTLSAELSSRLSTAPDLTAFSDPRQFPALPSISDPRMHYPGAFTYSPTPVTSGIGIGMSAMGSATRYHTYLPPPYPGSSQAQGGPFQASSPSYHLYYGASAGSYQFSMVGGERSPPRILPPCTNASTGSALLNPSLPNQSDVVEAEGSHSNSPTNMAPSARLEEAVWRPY
# Target sequence (Q13951 whole entry, looked up, the tested form may be a part): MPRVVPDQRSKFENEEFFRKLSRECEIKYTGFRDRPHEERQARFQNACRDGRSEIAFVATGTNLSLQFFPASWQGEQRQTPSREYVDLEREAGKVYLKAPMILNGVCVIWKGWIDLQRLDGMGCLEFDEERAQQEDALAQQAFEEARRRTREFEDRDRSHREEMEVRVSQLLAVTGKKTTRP
#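 Assay system: Cerulean-Runt domain / Medium: Tris 50 mM pH 7.5, KCl, K2SO4, 0.01% BSA / Timing: protein complex preformed 1 h, compound exposure 1 h, room temperature, dark / Measured by: FRET, excitation 422 nm, emission at 530 and 480 nm / Evaluation: loss of energy transfer signal / Control set: 5 µM unlabeled CBFb as full-inhibition high control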
# 14-3-3 Bad inh: disrupts binding of bovine 14-3-3 zeta to phospho-Bad peptide | P63103 | TR-FRET 14-3-3zeta/Dy647-pBad peptide displacement, 1 h | inhibition, % at 21.7 µM | actives 0.71% (n = 220,000);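 active means inhibition above about 70%, limit read from the data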
# Hck-Nef inh: human Hck-Nef kinase inhibition | P08631 | Recombinant Hck-YEEI plus Nef, Z-Lyte FRET kinase assay | inhibition, % at 20 µM | actives 0.68% (n = 220,000);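 active means Hck-Nef kinase inhibition above about 50%, limit read from the data; inactive means inhibition below that limit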
# TbHK1 inh: T. brucei hexokinase 1 inhibition; inhibition, % at 10 µM; recombinant TbHK1, G6PDH-coupled NADH A340; actives 0.11% (n = 220,000);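 active means inhibition of 50% or more in the single-dose primary screen; inactive means inhibition below 50%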
# Runt-SMMHC FRET: blocks binding of human RUNX1 Runt domain to CBFb-SMMHC. Q01196+Q13951. inhibition, % at 20 µM. actives 0.74% (n = 220,000). Cerulean-Runt/Venus-CBFb-SMMHC FRET ratio 530/480, 1 h. AID 1434;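 active means mean inhibition across duplicate retests at 20 µM reaching about 50%, limit read from the data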;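 further: inhibitors lower the FRET ratio by blocking Runt binding to CBFb-SMMHC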
# Hck Nef conf: Hck-Nef kinase inhibition, confirmation; shares compounds with Hck-Nef inh; Recombinant Hck-YEEI:Nef, Z-Lyte FRET kinase assay; calls only at 10 µM; actives 28% (n = 1,300);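 active means average inhibition of at least 50%, with Z-scores no higher than 3 in both the phospho-tyrosine peptide and fluorescence counterscreens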
# Numbers stand for hits; - = inactive; ? = inconclusive; . = no result shown; + = active, no number; [ ] = another dose, or the depositor's remark. An excerpt weighted towards active compounds, which were near 2.2% of everything screened.
SMILES,RanGTP-Imp inh,Runt-CBFb FRET,14-3-3 Bad inh,Hck-Nef inh,TbHK1 inh,Runt-SMMHC FRET,Hck Nef conf
CC(=O)C1=C(C)NC(=O)CC1c1ccccc1Cl (stereo not given),-,-,-,-,-,-,.
CCOC(=O)NCCOC(=O)Nc1ccc(Cl)cc1,-,-,-,58.3,-,-,-
COc1ccccc1C1CCN(C(=O)c2ccc(Cl)cc2)CC1,-,.,.,.,.,.,.
Cc1c(C(=O)NC2=NCCS2)oc2ccccc12,-,-,-,-,-,-,.
CCCCNC(C(=O)Nc1ccc([N+](=O)[O-])cc1Br)c1ccccc1 (stereo not given),-,-,71,-,-,-,.
CCOC(=O)Cc1c(C)c2c(O)cc(O)cc2oc1=O,-,-,-,50,-,68,-
O=C(Nc1ccc(N2CCCC2)cc1)C(c1ccccc1)c1ccccc1,-,-,-,58.6,-,-,-
Cc1ccc(-n2cccc2/C=C2\C(=N)N3N=C(c4ccco4)SC3=NC2=O)cc1,.,-,74,70,-,-,+
Cc1c(O)ccc2c(CN3CCN(CCO)CC3)cc(=O)oc12,56,-,-,63,-,79,-
CCOC(=O)N1CC=C2C(C#N)=C(N)C(C#N)(C#N)[C@H](c3cccs3)C2C1 (stereo not given in full),-,-,-,-,-,-,.
COc1cc(/C=C2/SC(=Nc3ccc(O)cc3)NC2=O)cc(OC)c1O,-,-,-,-,-,-,.
Cc1ccc(CSCCNC(=O)CSc2ccccc2)cc1,-,-,-,-,-,-,.
O=[N+]([O-])c1ccccc1NC(=S)N/N=C/c1ccc(O)c(O)c1,-,-,-,87,-,-,-
Cc1sc(NC(=O)C2CCCCC2)c(C#N)c1-c1ccccc1,-,-,-,-,-,-,.
O=C(CN1C2CCCC1CC(NC(=O)c1ccccc1)C2)Nc1ccccc1C(F)(F)F (stereo not given),-,.,.,.,.,.,.
O=C(Nc1nnc(SCc2c(Cl)cccc2Cl)s1)c1ccc2ncsc2c1,-,-,92.6,110.5,-,-,+
CCOC(=O)c1[nH]c2ccccc2c1NC(=S)Nc1cc(C)ccc1C,-,-,-,57,-,-,-
Cc1ccc(Cn2c(=N)c(C(=O)NCCN3CCOCC3)cc3c(=O)n4ccccc4nc32)cc1,-,.,.,.,.,.,.
Cc1c(N=C2C=CC(=O)c3ccccc32)c(=O)n(-c2ccccc2)n1C,-,-,-,51,-,-,-
CN(C(=O)c1ccc2c(=O)n3c(nc2c1)CCCCC3)c1cccc(Cl)c1,-,.,.,.,.,.,.
O=C(COc1ccc(/C=N/NC(=O)c2cc3ccccc3o2)cc1Br)Nc1ccccc1,-,-,86[fluorescence artefact?],79,-,-,+
NS(=O)(=O)c1ccc(N/N=C/c2ccc(O)cc2O)c([N+](=O)[O-])c1,?,-,-,92.5,-,-,+
CCN=C1SC(CC(=O)Nc2ccccc2OCC)C(=O)N1CC (stereo not given),-,-,-,-,-,-,.
NC(=O)CC[C@@H]1NC(=O)[C@@H]2CCCN2C(=O)c2cc([N+](=O)[O-])cc(I)c2NCCCC[C@@H](C(=O)NC(CC(=O)O)C(N)=O)NC1=O (stereo not given in full),-,-,-,-,-,-,.
CCCCCNC(=O)C(C#N)c1nc2ccccc2nc1N1CCCC1 (stereo not given),20,-,-,-,-,-,.
SMILES,RanGTP-Imp inh,Runt-CBFb FRET,14-3-3 Bad inh,Hck-Nef inh,TbHK1 inh,Runt-SMMHC FRET,Hck Nef conf
CCc1nc(SCC(=O)Nc2ccc3c(c2)OCCO3)c2oc3ccccc3c2n1,-,-,-,88.3,-,-,-
COc1ccc(S(=O)(=O)Nc2cc3c(cc2C(C)=O)OCO3)cc1,-,.,-,54,-,.,-
CC[C@H](CO)Nc1nc(Nc2cccc(Cl)c2)c2ncn(C(C)C)c2n1,-,-,-,110,-,-,+
COc1ccc(/C=N/Nc2cn[nH]c(=O)c2Cl)cc1,-,-,-,72,-,-,+
CCc1cc2c(SCC(=O)Nc3cc(C)on3)ncnc2s1,-,-,-,-,-,-,.
O=C(CSc1nc2cc(Cl)ccc2s1)Nc1cccc(S(=O)(=O)N2CCOCC2)c1,-,-,-,-,-,-,.
O=C1CN(C(=O)COC(=O)/C=C/c2ccco2)c2ccccc2N1,?,-,-,53.1,-,-,-
COC(=O)c1c(NC(=O)COC(=O)CCc2ccc(S(=O)(=O)N3CCOCC3)cc2)sc2c1CCC2,-,-,-,-,-,-,.
O=C(c1ccco1)N(Cc1ccc2c(c1)OCO2)Cc1cc2cc3c(cc2[nH]c1=O)OCO3,-,-,-,125.8,-,-,-
COC(=O)C1=CN(C)C=C(C(=O)OC)C1c1ccsc1,33,108,-,53,-,61,-
CCCC(=Nc1ccccc1OC)C1=C(O)CC(c2ccccc2)CC1=O (stereo not given),-,-,-,-,-,-,.
NC(=S)n1[nH]c(-c2ccc([N+](=O)[O-])cc2)c(N=Nc2cccc([N+](=O)[O-])c2)c1=O,-,-,91,76,-,-,+
O=Cc1sc([O-])nc1-[n+]1ccc2ccccc2c1,28,-,-,-,-,-,.
COc1ccc(-c2cc3ccccc3oc2=O)cc1NC(=S)NC(=O)c1ccc2c(c1)OCCO2,?,.,77.4[fluorescence artefact?],50.6,-,-,+
Cc1ccsc1/C=N\Nc1cn[nH]c(=O)c1Cl,-,-,-,74,-,-,+
O=C(OCCN1CCN(C2=NS(=O)(=O)c3ccccc32)CC1)c1cccc(Br)c1,-,.,.,.,.,.,.
Fc1ccc(N/N=C/c2ccncc2)c(F)c1,-,-,-,-,-,-,.
COc1cc(/C=C(/C#N)c2nc3ccccc3[nH]2)ccc1OCc1ccc(C(=O)O)o1,-,-,-,56.3,-,62.6,+
O=[N+]([O-])c1ccc(S(=O)(=O)NCC2CCCO2)cc1 (stereo not given),-,-,-,-,-,-,.
CCOC(=O)Cc1c(C)c2ccc(N(CC)CC)cc2oc1=O,130,-,-,107,-,-,.
CCOC(=O)c1sc2ncc([N+](=O)[O-])cc2c1N,-,-,-,-,-,-,.
CCC12CN3CC(CC)(CN(C1)C3c1ccc([N+](=O)[O-])o1)C2=O (stereo not given),-,-,-,50.1,-,-,-
COC(=O)c1ccc2c(c1)C(=O)/C(=C/c1ccc(O)cc1)O2,19.1,-,-,-,-,-,.
COc1cc(-c2cc(=O)c3c(O)c(OC)c(OC)c(O)c3o2)ccc1O,-,-,-,67,-,-,+
Cc1cc(C(=O)N/N=C2\CC(=O)CC(C)(C)C2)c2ccccc2n1,-,-,-,-,-,-,.
